In ChEMBL document CHEMBL1144523, “Synthetic cryptolepine inhibits DNA binding of NF-kappaB” (Bioorg Med Chem, 2007):
Structures can show the parent of a compound that is named as a salt. One block for each compound: values may come before it. Active and inactive are the calls of the source. The calls are words filed in the database; no cut-off is given here.

Key:
RAW [1] = assay: Effect on IkappaB phosphorylation in LPS-stimulated mouse RAW 264.7 cells […]; assay type: cell-based
[2] = biological target: Transcription factor p65 (Mus musculus) (UniProt Q04207); assay: Inhibition of […]/NFkappaB nuclear translocation in LPS-stimulated mouse RAW 264.7 cells administered at 10 uM for 30 mins after LPS challenge; assay type: cell-based
Transcription factor p65 (Mus musculus), sequence (Q04207 whole entry): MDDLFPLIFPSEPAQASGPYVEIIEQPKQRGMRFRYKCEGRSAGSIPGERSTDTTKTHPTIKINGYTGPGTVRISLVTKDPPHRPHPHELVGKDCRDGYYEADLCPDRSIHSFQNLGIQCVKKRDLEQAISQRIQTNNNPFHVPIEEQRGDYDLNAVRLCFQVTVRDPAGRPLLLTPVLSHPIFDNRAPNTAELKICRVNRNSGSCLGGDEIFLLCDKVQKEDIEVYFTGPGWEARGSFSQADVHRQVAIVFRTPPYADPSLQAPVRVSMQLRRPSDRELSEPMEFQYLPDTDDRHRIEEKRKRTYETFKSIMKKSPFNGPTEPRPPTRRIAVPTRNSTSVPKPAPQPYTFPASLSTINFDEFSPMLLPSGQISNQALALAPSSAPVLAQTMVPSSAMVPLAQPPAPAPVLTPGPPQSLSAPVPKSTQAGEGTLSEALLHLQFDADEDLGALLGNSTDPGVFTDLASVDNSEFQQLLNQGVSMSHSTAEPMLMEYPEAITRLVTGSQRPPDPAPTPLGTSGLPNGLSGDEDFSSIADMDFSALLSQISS
Procedure, shortened: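 RAW 264.7 cells were grown on gelatine-coated coverslips and preincubated with 10 µM compound for 30 min, then given LPS for 30 min. Cells were fixed in 2% formalin, permeabilized with 0.2% Triton X-100 and blocked in 5% BSA. They were stained with anti-p65 (1:50, 2 h, room temperature) plus FITC secondary (1 h) and imaged by confocal microscopy at 488 nm excitation.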

RAW [3] = assay: Inhibition of DNA binding of NF-kappaB in LPS-stimulated mouse RAW 264.7 cells administered at 5 uM […] by EMSA; assay type: cell-based
Procedure, shortened: (§1)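 RAW 264.7 cells were pretreated with compound for 30 min, then stimulated with LPS (100 ng/ml in methods) for 60 min. Nuclear extracts were made by hypotonic HEPES swelling with NP-40, then hypertonic 0.4 M NaCl extraction. Equal nuclear protein was incubated with labelled NF-κB probe for 30 min at room temperature, resolved on a 4.5% native gel and imaged by phosphorimager.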

RAW [4] = assay: Inhibition of DNA binding of NF-kappaB in LPS-stimulated mouse RAW 264.7 cells administered at 10 uM […] by EMSA; assay type: cell-based; procedure, shortened: as §1
HEK293 = assay: Inhibition of NF-kappaB-mediated gene transcription in HEK293 cells by luciferase reporter gene assay; assay type: cell-based; conditions: Homo sapiens
Procedure, shortened: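 HEK293 cells were transfected with pNF-κB-luc by Ca²⁺-phosphate, reseeded at 15,000 cells/well and grown for 16 h. They were pretreated with compound for 30 min, then stimulated with TNF-α 1 ng/ml for 6 h. Lysates were assayed for luciferase by luminometer. Data are means ± SD of at least four experiments in triplicate, ANOVA/Dunnett.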

RAW [5] = assay: Effect on IkappaB degradation in LPS-stimulated mouse RAW 264.7 cells administered at 10 uM for 30 mins […]; assay type: functional, cell-based
Procedure, shortened: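 RAW 264.7 cells were pretreated with 10 µM compound for 30 min, then stimulated with LPS for the indicated times. Cells were lysed in SDS buffer, run on 10–12% gels and blotted to PVDF. Blots were probed for phospho-IκB, IκB after stripping, and tubulin, with ECL detection. Densitometric p-IκB/IκB ratios are given as fold of unstimulated control; three independent experiments, means ± SD.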

RAW [6] = assay: Inhibition of DNA binding of NF-kappaB isolated from LPS-stimulated mouse RAW 264.7 cells administered at 250 uM after 30 mins by EMSA; assay type: cell-free
Procedure, shortened: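 Nuclei from LPS-stimulated RAW 264.7 macrophages served as the source of active NF-κB. Equal amounts of nuclear protein were incubated with compound for 30 min, with or without 2 mM DTT. Radiolabelled NF-κB consensus probe was then added for 30 min at room temperature. Complexes were resolved on a 4.5% native gel and imaged by phosphorimager.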

RAW [7] = assay: Inhibition of LPS-stimulated nitric oxide production in mouse RAW 264.7 cells at 10 uM after 20 hrs relative to control; assay type: functional
Procedure, shortened: (§2)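 RAW 264.7 cells were seeded in 96-well plates and cultured for 2 days. Compound was added, then LPS immediately after, for 20 h. Nitrite in the supernatant was measured by Griess reaction (sulfanilamide plus N-(1-naphthyl)ethylenediamine) at 550 nm against a 620 nm reference, quantified from a sodium nitrite standard curve. Runs were in triplicate; data are means ± SD of six independent experiments, ANOVA/Dunnett.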

RAW [8] = assay: Inhibition of LPS-stimulated nitric oxide production in mouse RAW 264.7 cells at 5 uM after 20 hrs relative to control; assay type: functional; procedure, shortened: as §2
[9] = Cytotoxicity against mouse RAW 264.7 cells; assay type: cell-based
Procedure, shortened: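 RAW 264.7 cells (DMEM, 10% heat-inactivated FBS, passages 5–20) were first run through the 20 h LPS nitrite assay. Attached cells were then stained with 0.5% Crystal Violet in 20% methanol. Bound dye was dissolved in 50% 1 M sodium citrate/50% ethanol and absorbance read at 540 nm.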

Activity [2]: inactive
Compound: C[n+]1c2ccccc2cc2[n-]c3ccccc3c21
Activity (RAW [1]): inactive | Activity (RAW [3]): Active | Activity (RAW [4]): Active | Activity (HEK293): Dose-dependent effect | Activity (RAW [5]): inactive | Activity (RAW [6]): Active

Activity [2]: Active
Compound: C=C1C(=O)O[C@@H]2C3O[C@]3(C)CC/C=C(\C)CC[C@@H]12 (some centres not stated)
Activity (RAW [3]): Active

Compound: C[n+]1c2ccccc2cc2[n-]c3ccccc3c21 [CRYPTOLEPINE HYDROCHLORIDE]
inhibition at 10 µM (RAW [7]): 50% | inhibition at 5 µM (RAW [8]): 30%

Compound: C[n+]1c2ccccc2cc2[n-]c3ccccc3c21 [CRYPTOLEPINE]
Activity [9]: Active
